Assay results as given in ChEMBL document CHEMBL5321263, “Metabolomics-Guided Discovery, Isolation, Structure Elucidation, and Bioactivity of Myropeptins C-E from Myrothecium inundatum” (J Nat Prod, 2023).
pIC50: −log10 of the molar value. In brackets after ≈: the same amount, converted by molar mass. Activity calls are given as the source filed them. The calls are words filed in the database; no cut-off is given here. Where a SMILES comes first, the peptide text is derived from it. [ ]: non-standard residue; d: D form. The star is where a group is joined. Lauroyl = CCCCCCCCCCCC(=O)*; Decanoyl = CCCCCCCCCC(=O)*; Aib = CC(C)(N)C(=O)O; βAla = NCCC(=O)O

Experiments:
MDA-MB-231 = assay: Antiproliferative activity against human MDA-MB-231 cells measured after 24 hrs by MTT assay; format: functional, cell-based; conditions: MDA-MB-231, 24 h
Method in brief: (§1)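 MTT read-out after 24 h; HCT-116 (7000 cells/well) or MDA-MB-231 (8000 cells/well) in DMEM with 10% FBS, 37 °C, 5% CO2, plated overnight before dosing; MTT 0.5 mg/ml final, 2 h at 37 °C; formazan dissolved in DMSO, A550; vehicle (0.5% DMSO) set as 100% growth; biological triplicates, two technical replicates.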

[1] = Toxicity in zebra fish AB embryo assessed as mortality at 10 uM incubated for 48 hrs relative to control; design: species or system Danio rerio; conditions: zebrafish, read-out: Activity
[2] = Toxicity in zebra fish AB embryo assessed as mortality incubated for 48 hrs; design: species or system Danio rerio; conditions: zebrafish
[3] = Toxicity in human SK-MEL-5 cells assessed as calcium influx-mediated cell rupture at 16 uM measured upto 120 secs by fluorescence based analysis; conditions: sk-mel-5, 2 min, time < 120 sec
[4] = Hemolytic activity in sheep erythrocytes assessed as hemolysis incubated for 1 hr by microplate reader based analysis; format: toxicity, cell-based, Ovis aries, Erythrocyte
Method in brief: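 Defibrinated sheep blood washed 3× in PBS, diluted 1:500 (~8×10^7 cells/mL); 190 μL suspension plus 10 μL 20-fold compound stock in PBS + 0.5% DMSO, 1 h at 37 °C; centrifuged, supernatant OD450; 0.1% Triton X-100 positive control; three independent experiments.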

HCT-116 = assay: Antiproliferative activity against human HCT-116 cells measured after 24 hrs by MTT assay; format: functional, cell-based; conditions: HCT-116, 24 h; method in brief: as §1
Staphylococcus aureus [5] = assay: Antimicrobial activity against methicillin resistant Staphylococcus aureus ATCC BAA41 measured after 16 hrs by CLSI protocol based method; format: functional
Staphylococcus aureus [6] = assay: Antimicrobial activity against Staphylococcus aureus ATCC 25923 measured after 16 hrs by CLSI protocol based method; format: functional
Staphylococcus aureus [7] = assay: Antimicrobial activity against multidrug resistant Staphylococcus aureus ATCC BAA-44 measured after 16 hrs by CLSI protocol based method; format: functional
OVCAR-8 = assay: Antiproliferative activity against human OVCAR-8 cells measured after 24 hrs by MTT assay; format: functional; conditions: read-out: LC50 (the source's name)
[Candida] auris = Antimicrobial activity against Candida auris CDCB11903 measured after 16 hrs by CLSI protocol based method; format: functional; conditions: Candidozyma auris
SK-MEL-5 [8] = assay: Induction of apoptosis in human SK-MEL-5 cells assessed as early apoptosis at 1 to 4 uM measured after 3 hrs by Annexin V-FITC/propidium iodide staining based flow cytometric analysis; format: functional, cell-based; conditions: dose 1-4 µM
Method in brief: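 SK-Mel-5 (1 × 10^6 cells per T25) grown 24 h, then treated 3 h in medium at 1 or 4 μM; 0.5% DMSO vehicle, 5 μM camptothecin control; trypsinised, washed, stained with FITC-annexin V and propidium iodide 15 min at RT in the dark, analysed by flow cytometry within 1 h.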

SK-MEL-5 [9] = assay: Induction of apoptosis in human SK-MEL-5 cells assessed as membrane blebbing at 1 uM measured after 30 mins by confocal microscopy based analysis; format: functional, cell-based
Method in brief: (§2)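 SK-Mel-5 on poly-L-lysine-coated coverslips, 24 h; 30 min at 37 °C with 2 μM MitoOrange, 0.1% Hoechst 33342 and 1 μM compound, 0.1% DMSO or 50 μM FCCP; washed in warm PBS with CaCl2/MgCl2; confocal imaging, 20x objective, transmitted light plus MitoOrange CMTMRos and Hoechst channels.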

SK-MEL-5 [10] = assay: Induction of mitochondrial membrane potential in human SK-MEL-5 cells assessed as reduction in accumulation of dye at 1 uM measured after 30 mins by […] staining based confocal microscopy analysis; format: functional, cell-based; method in brief: as §2
SK-MEL-5 [11] = assay: Induction of calcium influx in human SK-MEL-5 cells assessed as increase in fluorescence at 1 to 4 uM measured upto 120 secs by fluorescence based assay; format: functional, cell-based; conditions: dose 1-4 µM, time <= 120.0 sec
[12] = Toxicity in zebra fish AB embryo assessed as mortality at 50 uM incubated for 48 hrs relative to control; design: species or system Danio rerio; conditions: zebrafish, read-out: Activity

| Structure (SMILES) | pIC50 (MDA-MB-231) | IC50 at 1 h [4] | pIC50 (HCT-116) | MIC (Staphylococcus aureus [5]) | MIC (Staphylococcus aureus [6]) | MIC (Staphylococcus aureus [7]) | MIC ([Candida] auris) | further results |
| --- | --- | --- | --- | --- | --- | --- | --- | --- |
| CCCCCCCCCCCC(=O)NC(C)(C)C(=O)N1CCC[C@H]1C(=O)NC(C)(C)C(=O)NC(C)(C)C(=O)N1CCC[C@H]1C(=O)NC(C)(C)C(=O)NC(C)(C)C(=O)N1CCC[C@H]1C(=O)N[C@@H](C)C(=O)NC(C)(C)C(=O)NCCC(=O)N[C@@H](C)C(=O)NC(C)(C)C(=O)NC(C)(C)C(=O)NCCC(=O)NC(C)(C)C(=O)NC(C)(C)C(=O)NC(C)(C)C(=O)N[C@@H](C)C(=O)NCCC(=O)O [listing 1 of 2 here] | 5.82 | 1.5 µM | 5.92 |  |  |  |  | mortality at 48 h, 10 µM [1]: 100%; EC50 at 48 h [2]: 5 µM; Activity [3]: Toxic |
| CCCCCCCCCCCC(=O)NC(C)(C)C(=O)N1CCC[C@H]1C(=O)NC(C)(C)C(=O)NC(C)(C)C(=O)N1CCC[C@H]1C(=O)NC(C)(C)C(=O)NC(C)(C)C(=O)N1CCC[C@H]1C(=O)N[C@@H](C)C(=O)NC(C)(C)C(=O)NCCC(=O)N[C@@H](C)C(=O)NC(C)(C)C(=O)NC(C)(C)C(=O)NCCC(=O)NC(C)(C)C(=O)NC(C)(C)C(=O)NC(C)(C)C(=O)N[C@@H](C)C(=O)NCCC(=O)O [listing 2 of 2 here] |  |  |  | 4 µg/mL (≈ 2.16 µM) | 4 µg/mL (≈ 2.16 µM) | 4 µg/mL (≈ 2.16 µM) | 4 µg/mL (≈ 2.16 µM) | CC50 (OVCAR-8): > 16 µM |
| COc1cccc2c1[C@H](OC)[C@]13O[C@@]1(C2=O)[C@H](O)[C@H](C)[C@@](O)(C(=O)[C@@H]1O[C@H]1C)[C@@H]3O | 6.22 |  | 5.89 |  |  |  |  |  |
| CCCCCCCCCCCC(=O)NC(C)(C)C(=O)N1CCC[C@@H]1C(=O)NC(C)(C)C(=O)NC(C)(C)C(=O)N1CCC[C@@H]1C(=O)NC(C)(C)C(=O)NC(C)(C)C(=O)N1CCC[C@H]1C(=O)N[C@@H](C)C(=O)NC(C)(C)C(=O)NCCC(=O)N[C@@H](C)C(=O)NC(C)(C)C(=O)NC(C)(C)C(=O)NCCC(=O)NC(C)(C)C(=O)NC(C)(C)C(=O)NC(C)(C)C(=O)N[C@@H](C)C(=O)NCCC(=O)O |  |  |  |  |  |  |  | Activity (SK-MEL-5 [8]): Active; Activity (SK-MEL-5 [9]): inactive; Activity (SK-MEL-5 [10]): Active |
| C[C@H](CCC(=O)O)C[C@H](C)C[C@H](C)C(=O)/C=C(\O)[C@H](C)C[C@H](C)C/C=C/[C@@H](C)[C@@H](O)[C@@H](C)[C@@H](O)C[C@@H]1CC[C@@](C)([C@H]2CC[C@@](C)([C@@H](C)O)O2)O1 |  |  |  |  |  |  |  | Activity (SK-MEL-5 [11]): Active |
| CCCCCCCCCC(=O)NC(C)(C)C(=O)N1CCC[C@H]1C(=O)NC(C)(C)C(=O)NC(C)(C)C(=O)N1CCC[C@H]1C(=O)NC(C)(C)C(=O)NC(C)(C)C(=O)N1CCC[C@H]1C(=O)N[C@@H](C)C(=O)NC(C)(C)C(=O)NCCC(=O)N[C@@H](C)C(=O)NC(C)(C)C(=O)NC(C)(C)C(=O)NCCC(=O)NC(C)(C)C(=O)NC(C)(C)C(=O)NC(C)(C)C(=O)N[C@@H](C)C(=O)NCCC(=O)O (Decanoyl-[Aib]P[Aib][Aib]P[Aib][Aib]PA[Aib][βAla]A[Aib][Aib][βAla][Aib][Aib][Aib]A[βAla]-OH) [listing 1 of 2 here] | 5.04 | 7 µM | 5.28 |  |  |  |  | mortality at 48 h, 50 µM [12]: 100%; EC50 at 48 h [2]: 30 µM |
| CCCCCCCCCC(=O)NC(C)(C)C(=O)N1CCC[C@H]1C(=O)NC(C)(C)C(=O)NC(C)(C)C(=O)N1CCC[C@H]1C(=O)NC(C)(C)C(=O)NC(C)(C)C(=O)N1CCC[C@H]1C(=O)N[C@@H](C)C(=O)NC(C)(C)C(=O)NCCC(=O)N[C@@H](C)C(=O)NC(C)(C)C(=O)NC(C)(C)C(=O)NCCC(=O)NC(C)(C)C(=O)NC(C)(C)C(=O)NC(C)(C)C(=O)N[C@@H](C)C(=O)NCCC(=O)O (Decanoyl-[Aib]P[Aib][Aib]P[Aib][Aib]PA[Aib][βAla]A[Aib][Aib][βAla][Aib][Aib][Aib]A[βAla]-OH) [listing 2 of 2 here] |  |  |  | 16 µg/mL (≈ 8.76 µM) | 16 µg/mL (≈ 8.76 µM) | 16 µg/mL (≈ 8.76 µM) | 16 µg/mL (≈ 8.76 µM) |  |
| CCCCCCCCCC(=O)NC(C)(C)C(=O)N1CCC[C@H]1C(=O)NC(C)(C)C(=O)NC(C)(C)C(=O)N1CCC[C@H]1C(=O)NC(C)(C)C(=O)NC(C)(C)C(=O)N1CCC[C@H]1C(=O)NC(C)(C)C(=O)NC(C)(C)C(=O)NCCC(=O)N[C@@H](C)C(=O)NC(C)(C)C(=O)NC(C)(C)C(=O)NCCC(=O)NC(C)(C)C(=O)NC(C)(C)C(=O)NC(C)(C)C(=O)N[C@@H](C)C(=O)NCCC(=O)O (Decanoyl-[Aib]P[Aib][Aib]P[Aib][Aib]P[Aib][Aib][βAla]A[Aib][Aib][βAla][Aib][Aib][Aib]A[βAla]-OH) [listing 1 of 2 here] | 5.09 | 10 µM | 5.21 |  |  |  |  |  |
| CCCCCCCCCC(=O)NC(C)(C)C(=O)N1CCC[C@H]1C(=O)NC(C)(C)C(=O)NC(C)(C)C(=O)N1CCC[C@H]1C(=O)NC(C)(C)C(=O)NC(C)(C)C(=O)N1CCC[C@H]1C(=O)NC(C)(C)C(=O)NC(C)(C)C(=O)NCCC(=O)N[C@@H](C)C(=O)NC(C)(C)C(=O)NC(C)(C)C(=O)NCCC(=O)NC(C)(C)C(=O)NC(C)(C)C(=O)NC(C)(C)C(=O)N[C@@H](C)C(=O)NCCC(=O)O (Decanoyl-[Aib]P[Aib][Aib]P[Aib][Aib]P[Aib][Aib][βAla]A[Aib][Aib][βAla][Aib][Aib][Aib]A[βAla]-OH) [listing 2 of 2 here] |  |  |  | 16 µg/mL (≈ 8.69 µM) | 16 µg/mL (≈ 8.69 µM) | 16 µg/mL (≈ 8.69 µM) | 16 µg/mL (≈ 8.69 µM) |  |
| CCCCCCCCCCCC(=O)NC(C)(C)C(=O)N1CCC[C@H]1C(=O)NC(C)(C)C(=O)NC(C)(C)C(=O)N1CCC[C@H]1C(=O)NC(C)(C)C(=O)NC(C)(C)C(=O)N1CCC[C@H]1C(=O)NC(C)(C)C(=O)NC(C)(C)C(=O)NCCC(=O)N[C@@H](C)C(=O)NC(C)(C)C(=O)NC(C)(C)C(=O)NCCC(=O)NC(C)(C)C(=O)NC(C)(C)C(=O)NC(C)(C)C(=O)N[C@@H](C)C(=O)NCCC(=O)O (Lauroyl-[Aib]P[Aib][Aib]P[Aib][Aib]P[Aib][Aib][βAla]A[Aib][Aib][βAla][Aib][Aib][Aib]A[βAla]-OH) [listing 1 of 2 here] | 4.95 | 2 µM | 5.02 |  |  |  |  |  |
| CCCCCCCCCCCC(=O)NC(C)(C)C(=O)N1CCC[C@H]1C(=O)NC(C)(C)C(=O)NC(C)(C)C(=O)N1CCC[C@H]1C(=O)NC(C)(C)C(=O)NC(C)(C)C(=O)N1CCC[C@H]1C(=O)NC(C)(C)C(=O)NC(C)(C)C(=O)NCCC(=O)N[C@@H](C)C(=O)NC(C)(C)C(=O)NC(C)(C)C(=O)NCCC(=O)NC(C)(C)C(=O)NC(C)(C)C(=O)NC(C)(C)C(=O)N[C@@H](C)C(=O)NCCC(=O)O (Lauroyl-[Aib]P[Aib][Aib]P[Aib][Aib]P[Aib][Aib][βAla]A[Aib][Aib][βAla][Aib][Aib][Aib]A[βAla]-OH) [listing 2 of 2 here] |  |  |  | 8 µg/mL (≈ 4.28 µM) | 4 µg/mL (≈ 2.14 µM) | 8 µg/mL (≈ 4.28 µM) | 16 µg/mL (≈ 8.56 µM) |  |
| CC[C@H](C)C[C@H](C)CCCCCCCCC(=O)N[C@H]1C[C@@H](O)[C@@H](NCCN)NC(=O)[C@@H]2[C@@H](O)CCN2C(=O)[C@H]([C@H](O)CCN)NC(=O)[C@H]([C@H](O)[C@@H](O)c2ccc(O)cc2)NC(=O)[C@@H]2C[C@@H](O)CN2C(=O)[C@H]([C@@H](C)O)NC1=O [CASPOFUNGIN] |  |  |  |  |  |  | 2 µg/mL (≈ 1.83 µM) |  |
| NC[C@H]1O[C@H](O[C@H]2[C@H](O)[C@@H](O[C@H]3O[C@H](CO)[C@@H](O)[C@H](N)[C@H]3O)[C@H](N)C[C@@H]2N)[C@H](O)[C@@H](O)[C@@H]1O [KANAMYCIN] |  |  |  |  | 1 µg/mL (≈ 2.06 µM) |  |  |  |
